Source: ChEMBL document CHEMBL1131429, “Nitrogen-carbon-linked (azolylphenyl)oxazolidinones with potent antibacterial activity against the fastidious gram-negative organisms Haemophilus influenzae and Moraxella catarrhalis” (J Med Chem, 1998)
In brackets after ≈: the same amount, converted by molar mass.

What was measured:
[1] = Cmax was evaluated in male Dawley rats at a dose of 9.9 mg/kg when taken intravenously; type: ADME, organism-based; design: dose 9.9 mg/kg, route intravenous; conditions: Sprague-Dawley, rat, in vivo, iv
In short: (§1)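 Single intravenous or oral doses were given to male Sprague-Dawley rats (n = 3), with plasma sampled to give Cmax and tmax. Vss was calculated as dose·AUMC/AUC², clearance as dose/AUC, and F as (AUC/dose)po/(AUC/dose)iv × 100, assuming linear PK. t1/2β is the harmonic mean terminal half-life. The oral entries show the iv half-life because the po half-life was not calculable.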

Rattus norvegicus [2] = assay: Dawley rats at a dose of 42.9 mg/kg when taken peroral; type: functional; conditions: route oral; in short: as §1
Rattus norvegicus [3] = assay: tmax was evaluated in male Dawley rats at a dose of 42.9 mg/kg when taken perorally; type: functional, organism-based; design: dose 42.9 mg/kg; in short: as §1
[4] = Absolute oral bioavailability was evaluated n male Dawley rats at a dose of 42.9 mg/kg when taken peroral; type: ADME, organism-based; conditions: Sprague-Dawley, rat, in vivo; in short: as §1
Haemophilus influenzae = assay: The compound was evaluated for its anti-bacterial activity against Haemophilus influenzae UC 30063; type: functional
In short: (§2)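 MICs were determined by standard agar dilution against a panel of Gram-positive and Gram-negative isolates.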

[5] = test system: Staphylococcus epidermidis; assay: The compound was evaluated for its anti-bacterial activity against methicillin resistant Staphylococcus epidermidis; type: functional
In short: (§3)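 MIC determined in vitro by standard agar dilution against bacterial isolates.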

[6] = steady-state volume of distribution was evaluated in male Dawley rats; type: ADME, organism-based; conditions: Sprague-Dawley, rat, in vivo, read-out: Vss; in short: as §1
Enterococcus faecalis = assay: The compound was evaluated for its anti-bacterial activity against Enterococcus faecalis UC 9217; type: functional; in short: as §2
Streptococcus pneumoniae [7] = assay: The compound was evaluated for its anti-bacterial activity against Streptococcus pneumoniae UC 9912; type: functional; in short: as §2
Staphylococcus aureus [8] = assay: The compound was evaluated for its anti-bacterial activity against methicillin resistant Staphylococcus aureus; type: functional; in short: as §3
[9] = terminal disposition half-life was evaluated in male Dawley rats at 9.9 mg/kg when taken intravenously; type: ADME, organism-based; design: dose 9.9 mg/kg, route intravenous; conditions: Sprague-Dawley, rat, in vivo, iv; in short: as §1
[10] = terminal disposition half-life was evaluated in male Dawley rats at a dose of 42.9 mg/kg when taken peroral; type: ADME, organism-based; design: dose 42.9 mg/kg, route oral; conditions: Sprague-Dawley, rat, in vivo, po; in short: as §1
Staphylococcus aureus [11] = assay: The compound was evaluated for its anti-bacterial activity against methicillin susceptible Staphylococcus aureus; type: functional; in short: as §3
Streptococcus pneumoniae [12] = assay: The compound was evaluated for its effective dose against Streptococcus pneumoniea UC 15087; type: functional
Rattus norvegicus [13] = assay: Dawley rats 9.9 mg/kg when taken intravenously; type: functional; conditions: route intravenous; in short: as §1
Staphylococcus aureus [14] = assay: The compound was evaluated for its effective dose against Staphylococcus aureus UC 9213; type: functional
Streptococcus pneumoniae [15] = assay: The compound was evaluated for its control effective dose against Streptococcus pneumoniea UC 15087; type: functional
[16] = Cmax was evaluated in male Dawley rats at a dose of 42.9 mg/kg when taken perorally; type: ADME, organism-based; design: dose 42.9 mg/kg, route oral; conditions: Sprague-Dawley, rat, in vivo, po; in short: as §1
Staphylococcus aureus [17] = assay: The compound was evaluated for its control effective dose against Staphylococcus aureus UC 9213; type: functional
Moraxella catarrhalis = assay: The compound was evaluated for its anti-bacterial activity against Moraxella catarrhalis UC 30610; type: functional; in short: as §2
Rattus norvegicus [18] = assay: Dawley rats at a dose of 9.0 mg/kg when taken intravenously; type: functional; conditions: route intravenous; in short: as §1
[19] = terminal disposition half-life was evaluated in male Dawley rats at a dose of 46.8 mg/kg when taken peroral; type: ADME, organism-based; design: dose 46.8 mg/kg, route oral; conditions: Sprague-Dawley, rat, in vivo, po; in short: as §1
[20] = Steady-state volume of distribution was evaluated in male Dawley rats at a dose of 9.0 mg/kg when taken intravenously; type: ADME, organism-based; design: dose 9 mg/kg, route intravenous; conditions: Sprague-Dawley, rat, in vivo, iv, read-out: Vss; in short: as §1
Rattus norvegicus [21] = assay: Dawley rats at a dose of 46.8 mg/kg when taken peroral; type: functional; conditions: route oral; in short: as §1
[22] = tmax was evaluated in male Dawley rats at a dose of 46.8 mg/kg when taken perorally; type: ADME, organism-based; design: dose 46.8 mg/kg, route oral; conditions: Sprague-Dawley, rat, in vivo, po; in short: as §1
[23] = Cmax was evaluated in male Dawley rats at a dose of 9.0 mg/kg when taken intravenously; type: ADME, organism-based; design: dose 9 mg/kg, route intravenous; conditions: Sprague-Dawley, rat, in vivo, iv; in short: as §1
[24] = Absolute oral bioavailability was evaluated n male Dawley rats at a dose of 46.8 mg/kg when taken peroral; type: ADME, organism-based; conditions: Sprague-Dawley, rat, in vivo; in short: as §1
[25] = terminal disposition half-life was evaluated in male Dawley rats at a dose of 9.0 mg/kg when taken intravenously; type: ADME, organism-based; design: dose 9 mg/kg, route intravenous; conditions: Sprague-Dawley, rat, in vivo, iv; in short: as §1
[26] = Cmax was evaluated in male Dawley rats at a dose of 46.8 mg/kg when taken perorally; type: ADME, organism-based; design: dose 46.8 mg/kg, route oral; conditions: Sprague-Dawley, rat, in vivo, po; in short: as §1
Rattus norvegicus [27] = assay: tmax was evaluated in male Dawley rats at a dose of 25 mg/kg when taken perorally; type: functional, organism-based; design: dose 25 mg/kg
Rattus norvegicus [28] = assay: Dawley rats at a dose of 10 mg/kg when taken intravenously; type: functional; conditions: route intravenous
[29] = Steady-state volume distribution was evaluated in male Dawley rats at a dose of 10 mg/kg when taken intravenously; type: ADME, organism-based; design: dose 10 mg/kg, route intravenous; conditions: Sprague-Dawley, rat, in vivo, iv, read-out: Vss
[30] = Cmax was evaluated in male Dawley rats at a dose of 25 mg/kg when taken perorally; type: ADME, organism-based; design: dose 25 mg/kg, route oral; conditions: Sprague-Dawley, rat, in vivo, po

SMILES	MIC (Haemophilus influenzae) [µg/mL]	MIC [5] [µg/mL]	MIC (Enterococcus faecalis) [µg/mL]	MIC (Streptococcus pneumoniae [7]) [µg/mL]	MIC (Staphylococcus aureus [8]) [µg/mL]	MIC (Staphylococcus aureus [11]) [µg/mL]	ED50 (Staphylococcus aureus [14]) [mg/kg/day]	ED50 (Staphylococcus aureus [17]) [mg/kg/day]	MIC (Moraxella catarrhalis) [µg/mL]	further results
CC(=O)NC[C@H]1CN(c2ccc(-n3ccc(C#N)c3)c(F)c2)C(=O)O1	4 (≈ 11.7 µM)	< 0.125	0.25 (≈ 0.73 µM)	< 0.125	0.25 (≈ 0.73 µM)	0.5 (≈ 1.46 µM)	1.9	4	1 (≈ 2.92 µM)	Cmax [1]: 26.1 µM; CL/F (Rattus norvegicus [2]): 1.43 mL/min/kg; Tmax (Rattus norvegicus [3]): 10 h; bioavailability [4]: 92%; Vd [6]: 0.52 L/kg; half-life [9]: 5.15 h; half-life [10]: 5.14 h; ED50 (Streptococcus pneumoniae [12]): 0.6 mg/kg/day; CL/F (Rattus norvegicus [13]): 1.18 mL/min/kg; ED50 (Streptococcus pneumoniae [15]): 1.4 mg/kg/day; Cmax [16]: 31 µM
CC(=O)NC[C@H]1CN(c2ccc(-n3cc(C#N)cn3)c(F)c2)C(=O)O1	4 (≈ 11.7 µM)	< 0.125	0.5 (≈ 1.46 µM)	< 0.125	0.5 (≈ 1.46 µM)	0.5 (≈ 1.46 µM)	1.2	3.3	2 (≈ 5.83 µM)	CL/F (Rattus norvegicus [18]): 1.04 mL/min/kg; half-life [19]: 5.35 h; Vd [20]: 0.43 L/kg; CL/F (Rattus norvegicus [21]): 1.25 mL/min/kg; Tmax [22]: 4 h; ED50 (Streptococcus pneumoniae [12]): 0.35 mg/kg/day; Cmax [23]: 29.2 µM; ED50 (Streptococcus pneumoniae [15]): 3.2 mg/kg/day; bioavailability [24]: 80%; half-life [25]: 5.35 h; Cmax [26]: 29.4 µM
CC(=O)NC[C@H]1CN(c2ccc(-n3ccc(C=O)c3)c(F)c2)C(=O)O1	2 (≈ 5.79 µM)	< 0.125	0.25 (≈ 0.724 µM)	< 0.125	0.25 (≈ 0.724 µM)	0.25 (≈ 0.724 µM)	>20	1.7	1 (≈ 2.9 µM)	
CC(=O)NC[C@H]1CN(c2ccc(N3CCOCC3)c(F)c2)C(=O)O1 [LINEZOLID]	16 (≈ 47.4 µM)	1 (≈ 2.96 µM)							8 (≈ 23.7 µM)	Tmax (Rattus norvegicus [27]): 0.3 h; CL/F (Rattus norvegicus [28]): 10.5 mL/min/kg; Vd [29]: 0.72 L/kg; Cmax [30]: 15.8 µM
CCOC(=O)c1cnn(-c2ccc(N3C[C@H](CNC(C)=O)OC3=O)cc2F)c1	> 16	2 (≈ 5.12 µM)	4 (≈ 10.2 µM)	1 (≈ 2.56 µM)	4 (≈ 10.2 µM)	4 (≈ 10.2 µM)			> 16	
CC(=O)NC[C@H]1CN(c2ccc(N3CCN(C(=O)CO)CC3)c(F)c2)C(=O)O1 [EPEREZOLID]	16 (≈ 40.6 µM)	0.5 (≈ 1.27 µM)	2 (≈ 5.07 µM)	0.5 (≈ 1.27 µM)	1 (≈ 2.54 µM)	4 (≈ 10.1 µM)			8 (≈ 20.3 µM)	
CC(=O)NC[C@H]1CN(c2ccc(-n3cc(C(N)=O)cn3)c(F)c2)C(=O)O1	> 16	4 (≈ 11.1 µM)	> 16	0.5 (≈ 1.38 µM)		> 16			> 16	
CN[C@H](CC(C)C)C(=O)N[C@H]1C(=O)N[C@@H](CC(N)=O)C(=O)N[C@H]2C(=O)N[C@H]3C(=O)N[C@H](C(=O)N[C@H](C(=O)O)c4cc(O)cc(O)c4-c4cc3ccc4O)[C@H](O)c3ccc(c(Cl)c3)Oc3cc2cc(c3O[C@@H]2O[C@H](CO)[C@@H](O)[C@H](O)[C@H]2O[C@H]2C[C@](C)(N)[C@H](O)[C@H](C)O2)Oc2ccc(cc2Cl)[C@H]1O [VANCOMYCIN]	> 32			0.5 (≈ 0.345 µM)					> 32	
CC(=O)NC[C@H]1CN(c2ccc(-n3ccc(/C=N\O)c3)c(F)c2)C(=O)O1	4 (≈ 11.1 µM)	0.25 (≈ 0.694 µM)	0.5 (≈ 1.39 µM)	< 0.125	0.5 (≈ 1.39 µM)	1 (≈ 2.78 µM)	5.5	2.6	1 (≈ 2.78 µM)	
